From ChEMBL document CHEMBL3407479, “Structure-activity relationship for the oxadiazole class of antibiotics” (J Med Chem, 2015)
In brackets after ≈: the same amount, converted by molar mass. Activity calls are given as the source filed them. The calls are words filed in the database; no cut-off is given here.

Key:
[1] = test system: Staphylococcus haemolyticus; assay: Antibacterial activity against Staphylococcus haemolyticus ATCC 29970 after 16 to 20 hrs by broth microdilution method; assay type: functional
Enterococcus faecium [2] = assay: Antibacterial activity against Enterococcus faecium NCTC 7171 after 16 to 20 hrs by broth microdilution method; assay type: functional
[3] = Clearance in ICR mouse at 20 mg/kg, iv; assay type: ADME, organism-based; design: dose 20 mg/kg, route intravenous; conditions: in vivo
[4] = Tmax in ICR mouse at 20 mg/kg, po; assay type: ADME, organism-based; design: dose 20 mg/kg, route oral; conditions: in vivo
[5] = Volume of distribution in ICR mouse at 20 mg/kg, iv; assay type: ADME, organism-based; design: dose 20 mg/kg, route intravenous; conditions: in vivo
Streptococcus oralis = assay: Antibacterial activity against Streptococcus oralis ATCC 9811 after 16 to 20 hrs by broth microdilution method; assay type: functional
Staphylococcus aureus [6] = assay: Antibacterial activity against methicillin-resistant Staphylococcus aureus ATCC 27660 in iv dosed ICR mouse peritonitis infection model assessed as survival rate administered at 0.5 and 7.5 hrs post infection; assay type: functional; conditions: ATCC 27660, iv
Enterococcus faecium [7] = assay: Ratio of MBC to MIC for Enterococcus faecium NCTC 7171; assay type: functional
[8] = Elimination half life in ICR mouse at 20 mg/kg, po; assay type: ADME, organism-based; design: dose 20 mg/kg, route oral; conditions: in vivo, read-out: beta t1/2 (converted)
[9] = Terminal half life in ICR mouse at 20 mg/kg, iv; assay type: ADME, organism-based; design: dose 20 mg/kg, route intravenous; conditions: in vivo, read-out: beta t1/2 (converted)
[10] = AUC (0 to infinity) in ICR mouse at 20 mg/kg, po; assay type: ADME, organism-based; design: time infinity, dose 20 mg/kg, route oral; conditions: plasma
Staphylococcus aureus [11] = assay: Antibacterial activity against methicillin-resistant Staphylococcus aureus ATCC 27660 in ICR mouse peritonitis infection model assessed as survival rate at 20 mg/kg, iv administered at 0.5 and 7.5 hrs post infection measured for 48 hrs; assay type: functional, organism-based; design: dose 20 mg/kg
Method in brief: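 Female ICR mice, 6–8 weeks, ~20 g, n = 6 per group. Bacteria at 10^8 cfu/mL mixed 1:1 with 10% mucin just before use; 0.5 mL given ip (final 5×10^7 cfu/mL, 5% mucin). Compound at 20 mg/kg iv by tail vein, twice, at 30 min and 7.5 h post-infection. […] Survivors counted at 48 h.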

Enterococcus faecalis = assay: Antibacterial activity against vancomycin-resistant Enterococcus faecalis 99 clinical isolate after 16 to 20 hrs by broth microdilution method; assay type: functional
Staphylococcus aureus [12] = assay: Antibacterial activity against vancomycin/methicillin-resistant Staphylococcus aureus VRS1 clinical isolate after 16 to 20 hrs by broth microdilution method; assay type: functional
[13] = Plasma protein binding in human at 10 uM after 6 hrs by equilibrium dialysis assay; assay type: ADME, cell-free
[14] = Cmax in ICR mouse at 20 mg/kg, po; assay type: ADME, organism-based; design: dose 20 mg/kg, route oral; conditions: in vivo
Mus musculus [15] = assay: AUC (0 to 24 hrs) in ICR mouse at 20 mg/kg, po; assay type: ADME, organism-based, Plasma; design: time < 24 hr, dose 20 mg/kg, route oral; conditions: in vivo
[16] = Distribution phase half life in ICR mouse at 20 mg/kg, po; assay type: ADME, organism-based; design: dose 20 mg/kg, route oral; conditions: in vivo, read-out: alphat1/2 (converted)
Streptococcus pyogenes = assay: Antibacterial activity against Streptococcus pyogenes ATCC 49399 after 16 to 20 hrs by broth microdilution method; assay type: functional
[17] = test system: Staphylococcus epidermidis; assay: Antibacterial activity against Staphylococcus epidermidis ATCC 35547 after 16 to 20 hrs by broth microdilution method; assay type: functional
Mus musculus [18] = assay: AUC (0 to 24 hrs) in ICR mouse at 20 mg/kg, iv; assay type: ADME, organism-based, Plasma; design: time < 24 hr, dose 20 mg/kg, route intravenous; conditions: in vivo
Staphylococcus aureus [19] = assay: Antibacterial activity against methicillin-resistant Staphylococcus aureus ATCC 27660 in po dosed ICR mouse peritonitis infection model assessed as survival rate administered at 1 hr post infection; assay type: functional; conditions: ATCC 27660, po
Method in brief: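 Female ICR mice, 6–8 weeks, given 0.5 mL ip of S. aureus (final 5×10^7 cfu/mL in 5% mucin). Six mice per dose level; a single oral dose at 1 h post-infection.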

Staphylococcus aureus [20] = assay: Antibacterial activity against methicillin-resistant Staphylococcus aureus ATCC 27660 in po dosed ICR mouse peritonitis infection model assessed as survival rate administered at 0.5 and 7.5 hrs post infection; assay type: functional; conditions: ATCC 27660, po
[21] = AUC (0 to infinity) in ICR mouse at 20 mg/kg, iv; assay type: ADME, organism-based; design: time infinity, dose 20 mg/kg, route intravenous; conditions: plasma
HepG2 = assay: Cytotoxicity against human HepG2 cells assessed as cell viability after 16 hrs by XTT assay; assay type: cell-based; conditions: HepG2, 16 h
Method in brief: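 HepG2 cells were run in triplicate in an XTT viability assay. IC50 was derived from the concentration–response data.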

Bacillus cereus = assay: Antibacterial activity against Bacillus cereus ATCC 13061 after 16 to 20 hrs by broth microdilution method; assay type: functional
Staphylococcus aureus [22] = assay: Antibacterial activity against methicillin-sensitive Staphylococcus aureus ATCC 29213 after 16 to 20 hrs by broth microdilution method; assay type: functional
Staphylococcus aureus [23] = assay: Bactericidal activity against methicillin-sensitive Staphylococcus aureus ATCC 29213 after 48 hrs; assay type: functional; conditions: ATCC 29213, 48 h
[24] = Primary phase half life in ICR mouse at 20 mg/kg, iv; assay type: ADME, organism-based; design: dose 20 mg/kg, route intravenous; conditions: in vivo, read-out: alphat1/2

SMILES: FC(F)(F)c1ccc(Oc2ccc(-c3noc(-c4ccc5[nH]ccc5c4)n3)cc2)cc1
- MIC [1]: 8 µg/mL (≈ 19 µM)
- MIC (Enterococcus faecium [2]): 2 µg/mL (≈ 4.75 µM)
- clearance [3]: 5.68 mL/min/kg
- Tmax [4]: 6 h
- Vd [5]: 4.73 L/kg
- MIC (Streptococcus oralis): 128 µg/mL (≈ 304 µM)
- ED50 (Staphylococcus aureus [6]): 7.6 mg/kg
- Ratio (Enterococcus faecium [7]): 2
- half-life [8]: 18.6 h
- half-life [9]: 9.6 h
- AUC(0-inf) [10]: 67700 ng·h/mL
- Activity (Staphylococcus aureus [11]): Active
- MIC (Enterococcus faecalis): 16 µg/mL (≈ 38 µM)
- MIC (Staphylococcus aureus [12]): 1 µg/mL (≈ 2.37 µM)
- PPB [13]: 98.2%
- Cmax [14]: 2340 ng/mL
- AUC (Mus musculus [15]): 3060 µg·min/mL
- half-life [16]: 15.9 h
- MIC (Streptococcus pyogenes): 64 µg/mL (≈ 152 µM)
- MIC [17]: 4 µg/mL (≈ 9.49 µM)
- AUC (Mus musculus [18]): 3140 µg·min/mL
- ED50 (Staphylococcus aureus [19]): 3.1 mg/kg
- ED50 (Staphylococcus aureus [20]): 1.7 mg/kg
- AUC(0-inf) [21]: 58700 ng·h/mL
- IC50 (HepG2): 75.7 µg/mL (≈ 180 µM)
- MIC (Bacillus cereus): 16 µg/mL (≈ 38 µM)
- MIC (Staphylococcus aureus [22]): 2 µg/mL (≈ 4.75 µM)
- MBC (Staphylococcus aureus [23]): 2 µg/mL (≈ 4.75 µM)
- half-life [24]: 32.4 s
